ChEMBL document CHEMBL4373735, “N-alkyl-hydroxybenzoyl anilide hydroxamates as dual inhibitors of HDAC and HSP90, downregulating IFN-γ induced PD-L1 expression” (Eur J Med Chem, 2020)
Active and inactive are the calls of the source. The rule behind the calls is not given here.

Legend:
NCI-H1975 [1] = assay: Cell cycle arrest in human NCI-H1975 cells assessed as increase in accumulation at sub-G1 phase at 0.1 to 3 uM after 48 hrs by propidium iodide/RNase staining based FACScan flow cytometry analysis; format: functional
In short: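 H1975 cells seeded at 2.5×10^5/well, left overnight, then exposed to DMSO or compound at several concentrations for 48 h. Washed in PBS, fixed in ice-cold 70% ethanol at -20 °C overnight, stained with propidium iodide 80 ug/ml plus 0.1% Triton X-100 and RNase A 100 ug/ml in PBS. DNA content read by FACScan.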

Histone deacetylase 8 = Histone deacetylase 8 (Homo sapiens, UniProt Q9BY41); assay: Inhibition of recombinant C-terminal His-fusion tagged and N-terminal Streptavidin2-tagged human HDAC8 (1 to 377 residues) expressed in insect cells using RHK-K(Ac)-AMC as substrate after 60 mins by fluorescence assay
Sequence of Histone deacetylase 8 (Q9BY41 whole entry, the tested form may be a part, canonical isoform): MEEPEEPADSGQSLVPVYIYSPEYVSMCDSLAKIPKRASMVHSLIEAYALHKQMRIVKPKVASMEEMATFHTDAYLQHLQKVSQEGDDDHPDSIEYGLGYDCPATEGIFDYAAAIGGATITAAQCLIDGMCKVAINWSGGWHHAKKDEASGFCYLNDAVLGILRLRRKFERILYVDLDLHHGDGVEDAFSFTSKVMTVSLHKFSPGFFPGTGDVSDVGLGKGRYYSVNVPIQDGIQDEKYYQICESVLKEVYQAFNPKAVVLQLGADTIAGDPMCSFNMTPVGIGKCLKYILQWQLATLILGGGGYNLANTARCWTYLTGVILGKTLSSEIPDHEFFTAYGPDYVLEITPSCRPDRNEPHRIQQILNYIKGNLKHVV
In short: (§1)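 Isoform assays run by an outside contractor. […] Trichostatin A tested in parallel the same way as control.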

NCI-H1975 [2] = assay: Induction of apoptosis in human NCI-H1975 cells assessed as activation of caspase 8 at 0.1 to 3 uM measured after 48 hrs immunoblot analysis; format: functional, cell-based
In short: (§2)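 H1975 cells cultured with compound at the indicated concentrations for 48 h, then immunoblotted with the indicated antibodies. Lysis buffer was ice-cold RIPA-type with phosphatase and protease inhibitors, 30 min on ice. Proteins separated on 8-15% SDS-PAGE, transferred to PVDF, primary antibody overnight at 4°C, HRP secondary 1 h at room temperature, ECL detection.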

Histone deacetylase 7 = Histone deacetylase 7 (Homo sapiens, UniProt Q8WUI4); assay: Inhibition of recombinant human N-terminal GST-tagged HDAC7 (518 to 991 residues) expressed in baculovirus infected insect cells using Boc-K(Ac)-AMC as substrate after 90 mins by fluorimetry analysis; in short: as §1
Sequence of Histone deacetylase 7 (Q8WUI4 whole entry, the tested form may be a part): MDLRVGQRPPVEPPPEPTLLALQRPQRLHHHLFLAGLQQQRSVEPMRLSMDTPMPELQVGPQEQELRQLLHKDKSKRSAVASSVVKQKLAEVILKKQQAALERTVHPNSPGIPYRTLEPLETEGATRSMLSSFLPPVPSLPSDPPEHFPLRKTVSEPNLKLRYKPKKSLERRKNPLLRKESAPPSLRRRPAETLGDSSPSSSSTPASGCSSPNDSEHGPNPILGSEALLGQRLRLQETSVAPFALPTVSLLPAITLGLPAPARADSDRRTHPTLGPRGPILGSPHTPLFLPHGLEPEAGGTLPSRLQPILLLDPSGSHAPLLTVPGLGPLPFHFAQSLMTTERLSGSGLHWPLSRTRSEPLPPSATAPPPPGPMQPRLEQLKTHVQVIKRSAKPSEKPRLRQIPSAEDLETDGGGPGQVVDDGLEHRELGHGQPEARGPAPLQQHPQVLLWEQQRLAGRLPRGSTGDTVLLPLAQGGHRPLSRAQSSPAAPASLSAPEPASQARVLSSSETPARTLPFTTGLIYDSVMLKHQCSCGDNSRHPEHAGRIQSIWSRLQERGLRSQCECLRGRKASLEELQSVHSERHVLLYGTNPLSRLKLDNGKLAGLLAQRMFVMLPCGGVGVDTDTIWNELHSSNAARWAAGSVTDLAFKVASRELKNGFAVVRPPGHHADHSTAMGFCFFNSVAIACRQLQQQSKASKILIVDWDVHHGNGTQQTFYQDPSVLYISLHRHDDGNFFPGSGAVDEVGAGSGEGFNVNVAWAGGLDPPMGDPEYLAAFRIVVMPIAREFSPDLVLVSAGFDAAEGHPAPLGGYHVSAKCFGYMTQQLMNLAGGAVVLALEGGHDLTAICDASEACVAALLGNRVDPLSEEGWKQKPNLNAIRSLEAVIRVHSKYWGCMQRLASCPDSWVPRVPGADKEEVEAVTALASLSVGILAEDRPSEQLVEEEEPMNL

[3] = target: Histone deacetylase (Homo sapiens) (UniProt Q13547+O15379+Q9UBN7+Q92769+Q9UQL6+Q8WUI4+Q9BY41+Q96DB2+P56524+Q9UKV0+Q969S8); assay: Inhibition of HDAC in human H1975 cells assessed as alpha tubulin acetylation after 24 hrs by Western blot analysis; format: cell-based
In short: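 Whole-cell lysates from H1975 cells after 24 h culture with compound at the indicated concentrations. Acetylated α-tubulin and acetylated histone H3 detected by immunoblot: SDS-PAGE, PVDF transfer, primary antibody overnight at 4°C, HRP secondary, ECL. Repeated at least three times.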

NCI-H1975 [4] = assay: Inhibition of IFNgamma-induced PD-L1 expression in human NCI-H1975 cells assessed as reduction in PD-L1 expression incubated for 48 hrs by Western blot analysis; format: functional, cell-based
In short: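 H1975 cells exposed to IFN-γ 20 ng/ml alone or together with compound at the indicated concentrations for 48 h. Lysates run on 10% reducing SDS-PAGE and transferred to nitrocellulose. Blocked in 5% milk/PBST, probed with mouse anti-PD-L1 for 1 h, HRP goat anti-mouse detected by ECL. β-actin used as loading control.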

Histone deacetylase 1 = Histone deacetylase 1 (Homo sapiens, UniProt Q13547); assay: Inhibition of recombinant full length human FLAG/His-tagged HDAC1 (1 to 482 residues) expressed in baculovirus infected insect cells using RHK-K(Ac)-AMC as substrate measured after 60 mins by fluorimetric assay; in short: as §1
Sequence of Histone deacetylase 1 (Q13547 whole entry, the tested form may be a part): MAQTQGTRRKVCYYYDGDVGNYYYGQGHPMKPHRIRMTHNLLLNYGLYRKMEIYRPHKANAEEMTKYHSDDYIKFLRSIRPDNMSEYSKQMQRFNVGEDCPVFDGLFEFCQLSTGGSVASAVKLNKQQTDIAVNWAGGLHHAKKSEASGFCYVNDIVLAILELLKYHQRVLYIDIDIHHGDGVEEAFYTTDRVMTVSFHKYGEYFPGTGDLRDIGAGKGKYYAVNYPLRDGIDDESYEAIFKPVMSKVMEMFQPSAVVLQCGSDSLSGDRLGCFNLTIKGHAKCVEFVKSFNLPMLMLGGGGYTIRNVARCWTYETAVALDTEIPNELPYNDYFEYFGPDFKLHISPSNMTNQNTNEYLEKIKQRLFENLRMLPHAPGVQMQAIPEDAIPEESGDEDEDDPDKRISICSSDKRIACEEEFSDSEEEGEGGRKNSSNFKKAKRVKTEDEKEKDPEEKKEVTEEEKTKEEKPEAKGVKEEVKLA

NCI-H1975 [5] = assay: Induction of apoptosis in human NCI-H1975 cells assessed as activation of PARP at 0.1 to 3 uM measured after 48 hrs immunoblot analysis; format: functional, cell-based; in short: as §2
[6] = target: Protein deacetylase HDAC6 (Homo sapiens, UniProt Q9UBN7); assay: Inhibition of recombinant human N-terminal GST-tagged HDAC6 (1 to 1125 residues) expressed in baculovirus infected insect cells using RHK-K(Ac)-AMC as substrate after 90 mins by fluorimetry analysis; in short: as §1
Sequence of Protein deacetylase HDAC6 (Q9UBN7 whole entry, the tested form may be a part): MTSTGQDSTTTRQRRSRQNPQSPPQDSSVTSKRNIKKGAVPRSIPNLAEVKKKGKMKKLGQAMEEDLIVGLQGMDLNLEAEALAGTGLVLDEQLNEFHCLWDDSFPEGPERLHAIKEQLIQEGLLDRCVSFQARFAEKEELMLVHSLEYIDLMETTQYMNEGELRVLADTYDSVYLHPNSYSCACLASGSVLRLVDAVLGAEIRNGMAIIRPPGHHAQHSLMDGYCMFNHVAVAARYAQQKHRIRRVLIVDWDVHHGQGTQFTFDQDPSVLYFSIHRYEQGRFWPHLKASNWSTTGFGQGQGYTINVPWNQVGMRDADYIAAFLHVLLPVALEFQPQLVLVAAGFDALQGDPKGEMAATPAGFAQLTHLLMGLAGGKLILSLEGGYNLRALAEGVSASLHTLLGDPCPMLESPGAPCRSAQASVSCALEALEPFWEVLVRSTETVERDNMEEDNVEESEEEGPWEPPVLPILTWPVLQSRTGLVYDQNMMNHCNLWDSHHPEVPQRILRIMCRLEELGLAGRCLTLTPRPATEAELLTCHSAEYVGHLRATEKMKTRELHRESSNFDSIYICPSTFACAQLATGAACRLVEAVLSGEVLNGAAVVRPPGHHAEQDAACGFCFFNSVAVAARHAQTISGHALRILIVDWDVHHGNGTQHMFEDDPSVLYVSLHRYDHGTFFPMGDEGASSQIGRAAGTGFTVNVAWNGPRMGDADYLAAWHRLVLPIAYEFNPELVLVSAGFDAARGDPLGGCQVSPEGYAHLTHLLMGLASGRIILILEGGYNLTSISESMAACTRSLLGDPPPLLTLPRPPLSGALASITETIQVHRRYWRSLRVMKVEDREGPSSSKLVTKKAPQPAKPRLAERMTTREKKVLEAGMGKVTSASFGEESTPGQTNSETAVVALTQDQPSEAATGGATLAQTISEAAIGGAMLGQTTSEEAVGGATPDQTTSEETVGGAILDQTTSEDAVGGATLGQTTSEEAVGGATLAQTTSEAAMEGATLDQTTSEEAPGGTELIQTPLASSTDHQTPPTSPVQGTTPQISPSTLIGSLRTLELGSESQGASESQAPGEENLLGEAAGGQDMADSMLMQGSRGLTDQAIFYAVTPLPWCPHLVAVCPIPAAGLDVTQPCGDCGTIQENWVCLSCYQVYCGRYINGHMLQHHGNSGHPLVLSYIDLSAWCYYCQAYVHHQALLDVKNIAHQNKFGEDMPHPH

| SMILES | Activity (NCI-H1975 [1]) | IC50 (Histone deacetylase 8) | Activity (NCI-H1975 [2]) | IC50 (Histone deacetylase 7) | inhibition [3] | inhibition (NCI-H1975 [4]) | IC50 (Histone deacetylase 1) | Activity (NCI-H1975 [5]) | IC50 [6] |
| --- | --- | --- | --- | --- | --- | --- | --- | --- | --- |
| CC(C)c1cc(C(=O)N(C)c2ccc(NC(=O)CCCCCCCC(=O)NO)cc2)c(O)cc1O | Active | 3410 nM | Active | 6400 nM | Dose-dependent effect | Dose-dependent effect | 6060 nM | Active | 316 nM |
| CC(C)c1cc(C(=O)N(C)c2ccc(NC(=O)CCCCCCC(=O)NO)cc2)c(O)cc1O | Active | 422 nM | Active | > 10000 nM | Dose-dependent effect | Dose-dependent effect | 1310 nM | Active | 40 nM |
